Source: PubChem BioAssay
A selection: hits, their analogues and other compounds. The true share with any hit is near 3.9%.
HSP90 refold inh: HSP90 refolding inhibition in rabbit reticulocyte lysate | 290,000 tested, 0.91% active | inhibition, % at 5.6 µM | luciferase refolding luminescence, 3 h | AID 1789;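 active = inhibition above the screen-wide mean plus 3 SD, computed separately per campaign, cut at about 16% in these data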;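 note: 0% = DMSO wells and 100% = 60 µM geldanamycin wells; inhibitors lower the luminescence because luciferase stays unfolded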
HSF-1 act: increases HSF-1 driven luciferase reporter signal; NIH3T3-HGL HSF-1 luciferase reporter, MG132, 8 h; 100% = twice DMSO control signal; activation, % at 9 µM; 300,000 tested, 1.7% active;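 active = mean replicate activation of at least 50% with a set share of replicates each reaching 50%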;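 note: 0% = median of the neutral control wells and 100% = twice that signal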
core dimer inh: HCV core protein dimerization inhibition; TR-FRET GST/Flag-core106 dimerization, 1536-well; inhibition, % at 5 µM; 300,000 tested, 0.33% active; AID 1899;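 active = inhibition above the mean of all tested compounds plus 3 SD, set per screening campaign, cut at about 45% in these data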
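test system = GST/Flag-tagged HCV core106 proteins | probe or stimulus = Eu donor and XL665 acceptor anti-tag antibodies | times = compound-protein-antibody incubation 4 h at 22.5 °C | signal = TR-FRET, excitation 340 nm, emission 617 and 671 nm | measure = percent inhibition of core106 dimerization signal | controls = wells lacking GST-core106 and wells with excess unlabelled core106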
FID counter: fluorescent intercalator displacement, NS3 helicase counter-screen | inhibition, % at 7.9 µM | DNA fluorescent intercalator displacement, fluorescence | 290,000 tested, 0.17% active; in the data active = inhibition above about 37%;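 note: 0% = vehicle and 100% = reference compound; higher means more ethidium bromide displaced from hairpin DNA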
HSF1 inh: HSF1 inhibition. NIH3T3-HGL HSE-luciferase, MG132-induced, luminescence 8 h; hits give low values. activity change, negative = inhibition, % at 7.5 µM (by protocol). 300,000 tested, 0.77% active. AID 2098;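 active = more than half of replicate wells show activity change below -50%, luminescence cut by over half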;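 note: luciferase reports HSF-1 transcriptional activity via heat shock element; 0% = median of DMSO wells and -100% = zero luminescence signal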
HCV NS3 hel inh: blocks Hepatitis C virus NS3 helicase unwinding | NS3 helicase DNA unwinding, Cy5 molecular beacon fluorescence | inhibition, % at 10.9 µM | 290,000 tested, 0.56% active | AID 1800;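 active = inhibition above the mean of all tested compounds plus 3 SD, set per campaign, cut at about 35% in these data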;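 note: 0% = DMSO wells and 100% = thioflavine S control wells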
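Control set: DMSO versus 110 µM thioflavine S; Material: NS3 helicase fragment of HCV; Measured by: Cy5 fluorescence at 0 and 60 min, beacon hairpin quenching; Read-out basis: percent inhibition from t60/t0 fluorescence ratio; Times: reaction time 60 min, 25 °C; Repeats: single replicate; Compound dosing: single dose, 10.9 µM nominal final, DMSO 0.8% final.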
* hit, by the source's call; · = no result shown; ! = not confirmed by another sample.

SMILES	HSP90 refold inh	HSF-1 act	core dimer inh	FID counter	HSF1 inh	HCV NS3 hel inh
O=C(N/C(=C\c1cccc([N+](=O)[O-])c1)C(=O)N1CCCCC1)c1cccs1	2.3	-6.4	1.6	0.1	-6.2	10.9
COc1ccc(-c2csc(NC(CO)c3nc4ccccc4n3CCCO)n2)cc1 (centres undefined)	·	-17.2	-11.5	·	1.2	·
COc1ccc(C2=C(CN(C)C)C(c3ccccc3)c3ccccc3O2)cc1 (centres undefined)	2.4	9.5	-14.8	46.0*!	6.5	-76.6
COc1ccccc1NC(=O)CSc1nc(=O)n2cc(C)ccc2n1	·	1.6	-0.2	·	6.1	·
O=C(NCC(c1cccs1)N1CCOCC1)C1CCN(S(=O)(=O)c2cccc(C(F)(F)F)c2)CC1 (centres undefined)	·	-9.3	-1.3	·	2.7	·
COc1ccccc1NC(=O)c1ccc(CS(=O)(=O)c2ccc(C)cc2)cc1	0.8	3.5	7.7	-6.2	4.4	0.4
CCCCCc1ccc(OCCOCCn2c[n+](C)c3ccccc32)c(CCCCC)c1	3.6	-1.7	·	37.1*	-8.8	-62.6
O=S1(=O)NC(C2CC2c2ccccc2)CCO1 (centres undefined)	0.7	17.6	4.1	-1.6	4.2	-4.0
CCOc1cc(N2CCOCC2)c(OCC)cc1NC(=O)c1cccc(N(C)C)c1	-1.4	-59.6	-3.2	-34.9	-51.3*	-7.7
CC(C)CC(OC(=O)c1cccs1)C(=O)NCc1ccco1 (centres undefined)	7.3	0.2	49.0*	-23.6	-3.9	24.9
Cc1ccc(C)c(NC(=S)N2CCC(NC(=O)c3cccc(F)c3)CC2)c1	3.1	2.9	-6.2	-6.6	6.2	-9.3
O=C(Nc1cccs1)Nc1ccc(Br)cc1F	-4.0	59.8*	-8.6	0.4	36.3	7.6
CC(C)NC(=O)CSc1nnc2sc3ccccc3n12	-1.2	4.9	-0.3	-2.6	-3.0	1.6
CCOC(=O)N1CCC(N2C(=O)c3ccccc3C2Nc2ccc3c(c2)OCCO3)CC1 (centres undefined)	9.9	-71.9	-2.7	-28.6	-68.6*	6.2
O=[N+]([O-])c1ccc(O)c2ncccc12	2.7	-61.4	-15.5	-9.9	-54.8*	0.0
CCCNC(=O)c1ccc(COc2ccc(CCC)cc2OC)o1	-4.7	-66.4	-3.5	-31.4	-56.2*	4.2
Cc1ccc(-c2nnc(SCC(=O)Nc3ccc4c(c3)oc3ccccc34)n2C)c(Cl)c1	-7.5	56.6*	0.4	-1.9	14.0	-1.8
COc1ccc(CCNC(=O)c2cc(COc3c(C)cccc3C)on2)c(OC)c1	6.3	56.0*	-10.0	-19.4	18.2	-7.7
COc1cc(=O)[nH]c(SCC(=O)Nc2nc3c(s2)CCCC3)n1	8.7	-88.9	-3.9	-10.2	-85.7*	6.9
Cc1cccc(Nc2ccccc2C(=O)O)c1C	-2.7	-1.6	5.9	-18.1	-6.8	1.0
N#Cc1nc(-c2cccs2)oc1NCc1ccccc1	-3.3	6.8	3.1	0.3	9.3	-10.2
Cc1noc(C)c1S(=O)(=O)N1CCCC(C(=O)c2cccc(OC(C)C)c2)C1 (centres undefined)	0.1	-2.0	1.1	-5.3	-4.0	4.3
COc1ccc(NC(=O)c2nn(C)c(=O)c3ccccc23)cc1S(=O)(=O)Nc1ccccc1Cl	1.8	64.7*	8.4	-10.7	47.4	-0.4
CCCCC(=O)Nc1ccc(C(=O)NCCc2ccc(S(N)(=O)=O)cc2)cc1	1.7	-72.6	-0.9	-0.4	-67.7*	9.3
COCCNC(=O)c1ccc2ccccc2n1	0.4	-2.9	-9.6	-1.2	-5.0	-0.2
SMILES	HSP90 refold inh	HSF-1 act	core dimer inh	FID counter	HSF1 inh	HCV NS3 hel inh
C=CCN=C1NN=C(c2cc(C)n(CCOC)c2C)CS1	4.6	-12.3	6.1	-5.0	-8.8	-2.6
CC(C)(C)Cc1nnc(NC(=O)CSc2ccccc2)s1	1.9	26.4	-1.1	-20.4	22.6	-13.7
CCc1ccc(NC(=O)CSc2nc3n[nH]c(C)c3c(=N)n2-c2cccc(OC)c2)cc1	2.2	68.6*	4.2	-10.4	40.0	-26.8
CN(CC(=O)NCCc1ccccc1)S(=O)(=O)c1ccccc1	-5.9	16.9	-0.8	-5.5	14.1	-0.5
Nc1cccc(C(=O)OCC(=O)Nc2cccc3c2C(=O)c2ccccc2C3=O)c1	-1.6	-1.3	17.3	-0.3	-9.6	2.2
Cc1cc(NC(=O)CCCS(=O)(=O)c2nc(-c3cccs3)cc(C(F)(F)F)n2)no1	1.2	204.7*	3.9	-0.5	158.5	-0.4
CCN(CC)Cc1c(O)ccc2cc(-c3nc4ccccc4n3C)c(=O)oc12	-2.1	68.4*	-11.0	-3.3	25.0	25.4
Cc1cccc(N2CCN(C(=O)c3ccc4c(c3)NC(=O)C(CSCc3ccc(F)cc3)N4)CC2C)c1 (centres undefined)	4.3	-6.4	63.9*	-32.4	0.6	20.2
O=C(OCc1cc(=O)n2c(n1)sc1ccccc12)c1ccc2c(=O)n3c(nc2c1)CCC3	·	-3.9	42.6	·	-3.8	·
COc1ccc2nc(SCC(=O)Nc3ccc4c(c3)OCCO4)[nH]c2c1	12.2	-58.8	0.7	-10.2	-53.0*	-3.5
CCCCc1cc(=O)oc2cc(C)c(CN3CCCC3)c(O)c12	-3.7	11.9	51.4*	-14.4	3.4	33.5
Cn1c(=O)c2c(ncn2CCN(CCO)Cc2ccccc2)n(C)c1=O	-2.1	-26.1	2.5	2.7	-6.3	7.9
N#CC(=C1CCCC1)c1nc(-c2ccccc2)cs1	0.9	85.6*	4.4	-1.9	47.1	-25.4
N=c1c2c(-c3ccccc3)c(-c3ccccc3)n(Cc3ccco3)c2ncn1CCCN1CCOCC1	0.8	102.4*	-5.2	23.6	48.8	-42.2
Nc1c(C(=O)Nc2ccc(S(=O)(=O)N3CCCC3)cc2)sc2nc3cc4c(cc3cc12)CCC4	-2.5	13.7	29.0	-3.8	2.5	8.4
O=C(NCC(c1ccco1)N1CCN(c2ccccc2F)CC1)c1ccco1 (centres undefined)	·	-3.7	-3.4	·	-1.1	·
COc1ccc(C(=O)n2c(N)nc3ccccc32)cc1OC	1.5	29.6	2.2	-3.3	8.8	-5.0
COC(=O)c1cn(C(=O)/C=C/c2ccc(OC)c(OC)c2)c2ccccc12	0.2	60.5*	10.5	-4.8	41.9	2.8
CC(=O)c1cccc(N(CC(=O)NC2CCCC2)C(=O)CNC(=O)c2cccs2)c1	-1.0	-16.0	-1.2	-20.8	-2.8	-0.3
O=C(COC(=O)c1ccc(S(=O)(=O)NCc2ccco2)cc1)Nc1ccccc1OC(F)F	-2.3	102.6*	10.4	-14.8	49.2	8.8
